Source: PubChem BioAssay
KCNQ1 block – inhibitors of human KCNQ1 potassium channel; CHO-K1 KCNQ1, FluxOR thallium flux fluorescence; active compounds read high; B-score at 10 µM; actives 1.3% (n = 310,000); AID 2642; P51787;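 active = compounds whose thallium flux B-score, printed positive for inhibition, exceeds three library SD while starting fluorescence stays within three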;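 also: channel opened by potassium depolarization with thallium stimulus after 20 min compound exposure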
KCNK3 block – human KCNK3 channel inhibition, primary screen | O14649 | B-score at 10 µM | actives 0.84% (n = 340,000) | AID 602410 | CHO-KCNK3 thallium flux, FluxOR fluorescence; active compounds read low;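 active = B-score under library mean minus 4 SD, starting fluorescence ratio at most library mean plus 5 SD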;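 also: more negative B-score means stronger inhibition of thallium flux through KCNK3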
KCNQ1 pot – potentiators or activators of human KCNQ1 potassium channel. CHO-K1 KCNQ1, thallium flux FluxOR fluorescence; active compounds read high. actives 0.35% (n = 310,000). P51787. AID 2648. B-score at 10 µM;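 active = fluorescence ratio B-score, a plate-corrected score, at least three library SD, with initial intensity B-score within 5 SD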
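Medium – assay buffer, equal DMSO in all wells · Material – CHO-K1 cell line with stable KCNQ1 potassium channel expression · Signal – kinetic FluxOR thallium fluorescence, 10-s 1-Hz baseline, 110-s post-stimulus read · Compound – single concentration per compound, DMSO matched to controls · Schedule – 37 °C overnight plating, 90-min dark dye load, 20-min compound pretreatment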
KCNK9 block – human KCNK9 channel inhibition. Q9NPC2. HEK293 KCNK9, FluxOR thallium flux fluorescence; active compounds read low. B-score at 10 µM. actives 1.2% (n = 310,000). AID 488922;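 active = ratio B-score over 3 SD below the library mean, with starting fluorescence within 5 SD of its mean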;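 also: negative B-score means less thallium flux so channel inhibition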
hERG protect – hERG (human) protection from proarrhythmic block | Q12809 | CHO-hERG, FluxOR thallium flux, dofetilide IC70 present | activation (rescue from dofetilide block), less the hit threshold, % at 10 µM | actives 0.51% (n = 310,000) | AID 1511;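 active = activation above the mean of controls blocked by dofetilide plus 5 SD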;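 also: thallium influx through hERG after potassium depolarization seen as dye fluorescence rise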
Target sequence (Q12809 whole entry, looked up): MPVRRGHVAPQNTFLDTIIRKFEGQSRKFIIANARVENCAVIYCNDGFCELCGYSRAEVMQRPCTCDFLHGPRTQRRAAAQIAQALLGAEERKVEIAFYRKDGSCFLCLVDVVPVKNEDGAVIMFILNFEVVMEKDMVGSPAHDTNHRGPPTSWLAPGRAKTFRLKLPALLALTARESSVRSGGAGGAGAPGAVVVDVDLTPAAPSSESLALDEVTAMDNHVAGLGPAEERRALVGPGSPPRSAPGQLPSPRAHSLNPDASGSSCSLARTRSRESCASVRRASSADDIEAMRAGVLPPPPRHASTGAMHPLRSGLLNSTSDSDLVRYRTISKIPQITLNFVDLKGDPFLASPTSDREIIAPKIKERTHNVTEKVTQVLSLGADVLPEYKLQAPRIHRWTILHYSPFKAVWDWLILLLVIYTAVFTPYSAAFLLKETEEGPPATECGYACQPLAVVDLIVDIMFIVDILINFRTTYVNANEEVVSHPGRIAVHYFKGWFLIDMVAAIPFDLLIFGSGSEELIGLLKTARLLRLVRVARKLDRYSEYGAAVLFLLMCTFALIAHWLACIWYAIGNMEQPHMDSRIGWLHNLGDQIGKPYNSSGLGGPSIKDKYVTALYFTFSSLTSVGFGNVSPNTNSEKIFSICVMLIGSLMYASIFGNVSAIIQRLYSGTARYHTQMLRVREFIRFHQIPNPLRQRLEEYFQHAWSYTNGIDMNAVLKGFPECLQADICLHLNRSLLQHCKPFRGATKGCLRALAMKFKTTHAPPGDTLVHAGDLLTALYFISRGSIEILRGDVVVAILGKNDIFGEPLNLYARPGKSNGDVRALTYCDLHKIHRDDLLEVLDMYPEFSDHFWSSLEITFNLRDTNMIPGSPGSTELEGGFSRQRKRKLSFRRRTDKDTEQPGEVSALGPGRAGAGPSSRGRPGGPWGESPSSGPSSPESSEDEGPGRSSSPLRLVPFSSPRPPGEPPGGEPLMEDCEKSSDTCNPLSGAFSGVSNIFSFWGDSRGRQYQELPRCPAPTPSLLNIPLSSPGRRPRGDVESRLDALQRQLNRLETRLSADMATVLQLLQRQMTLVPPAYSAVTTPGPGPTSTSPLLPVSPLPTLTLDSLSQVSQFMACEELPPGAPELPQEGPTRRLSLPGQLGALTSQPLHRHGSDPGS
KCNK3 confirm – human KCNK3 channel inhibition, confirmation assay; ratio percent of control, % at 10 µM; AID 651638; actives 99% (n = 2,400); CHO-KCNK3 thallium flux, FluxOR fluorescence; 0% buffer, 100% carvedilol maximal block; shares compounds with KCNK3 block;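 active = ratio percent of control, averaged over triplicates, above buffer control mean plus 5 SD, cut at about 64% in these data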;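 also: ratio is the fluorescence rise from min to max over baseline after thallium stimulus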
KCNK3 uninduced – activity in cells without induced KCNK3 expression | shares compounds with KCNK3 block | thallium flux ratio (lower = more inhibition) at 10 µM | non-induced KCNK3 parental cells, FluxOR thallium flux; active compounds read low | actives 40% (n = 2,400);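 active = thallium flux ratio, averaged over three wells, more than 5 SD below the buffer control mean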;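 also: host cells are CHO cells without KCNK3 induction; ratio is peak minus trough fluorescence over baseline then normalized to buffer controls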
An asterisk follows results filed as active; i = inactive; . = not tested or not shown. A selection: hits, their analogues and other compounds. The true share with any hit is near 3.1%.

SMILES | KCNQ1 block | KCNK3 block | KCNQ1 pot | KCNK9 block | hERG protect | KCNK3 confirm | KCNK3 uninduced
O=[N+]([O-])c1ccc(Cl)c(CN2CCN(c3ncccn3)CC2)c1 | i | i | i | i | -13 | . | .
O=C(COc1cccc2cccnc12)N/N=C/c1cccn1-c1ccc(F)cc1 | i | -8.7* | i | i | -21 | 108* | i
Fc1ccc(-[n+]2nc(Nc3ccccc3)sc2-c2ccc(OCc3ccccc3)cc2)cc1 | i | i | i | i | -10 | . | .
CCc1cc(C(=O)NNC(=S)Nc2cc(C)ccc2C)cs1 | i | i | i | i | -3 | . | .
O=C(CN1CCCN(S(=O)(=O)c2ccc(F)cc2)CC1)Nc1cccc(F)c1 | i | -12* | i | -6.7* | -7 | 92* | i
Cc1ccc(C(=O)CCC(=O)OCC(=O)N2CCN(S(=O)(=O)c3ccc(C)cc3C)CC2)cc1 | . | i | . | . | . | . | .
CCn1c(O)c(/C=N/N=C/c2ccccc2)c2ccc(C3=NNC(=O)CC3)cc21 | i | -8.9* | i | i | -22 | 131* | 0.12*
O=C(Nc1ccc(F)c(Cl)c1)c1cc(-c2ccco2)on1 | i | i | i | i | -4 | . | .
CC12CCC(=O)C=C1CCC1C2CCC2(C)C(c3csc(N)n3)CCC12 (stereo not drawn) | . | -14* | . | . | . | 133* | 0.12*
CCCNC(=O)CSc1nc2ccccc2c(=O)n1CCC | i | -8.8* | i | i | -5 | 86* | i
Cc1cc(Cl)c(S(=O)(=O)N2CCN(c3ccccn3)CC2)cc1OCC(N)=O | i | i | i | i | -6 | . | .
CC1CC(Nc2ccccc2)c2ccccc2N1C(=O)c1ccco1 (stereo not drawn) | i | -13* | i | i | -10 | 115* | i
COc1ccc2nc(NC(=O)Nc3cccc4ccccc34)sc2c1 | i | i | i | i | -10 | . | .
O=C(CSc1nnnn1-c1cccc(F)c1)NC1CC1 | . | i | . | . | . | . | .
COc1ccc(CCC(=O)NCCc2ccc(Cl)cc2)cc1 | i | i | i | i | -6 | . | .
OCC1(Cc2cccc(Cl)c2)CCCN(Cc2ccc(F)c(F)c2)C1 (stereo not drawn) | i | i | i | i | -13 | . | .
CC(C)Oc1cccc(C(=O)C2CCCN(Cc3ccc4nonc4c3)C2)c1 (stereo not drawn) | i | -12* | i | i | -9 | 127* | 0.14*
CN(C)c1oc(-c2ccccc2Cl)nc1S(=O)(=O)c1ccccc1 | i | -9.3* | i | i | -8 | 108* | i
CCCCC(Sc1nc(C)c(Cc2ccccc2)c(=O)[nH]1)C(=O)O (stereo not drawn) | i | -9* | i | i | -5 | 0 | i
O=C(Nc1ccccc1)N(CCN1CCOCC1)Cc1cccc(Cl)c1 | i | -12* | i | i | -6 | 94* | i
OC1(c2ccc(OC(F)F)cc2)CSC(=Nc2cccnc2)N1Cc1ccco1 (stereo not drawn) | i | -11* | i | i | -34 | 97* | i
CCc1ccc2c(c1)C1(NN=C(c3ccc(C)cc3)S1)C(=O)N2 (stereo not drawn) | 7* | -8.7* | i | i | -23 | 106* | 0.11*
Cc1cccc(C(=O)Nc2cc(NC(=O)c3cccs3)ccc2C)c1 | i | -9.7* | i | i | -4 | 112* | i
CCOc1ccccc1NC1c2ccccc2C(=O)N1Cc1ccco1 (stereo not drawn) | i | -11* | i | i | -12 | 98* | i
CCC(C)NC(=O)c1ccc(CNS(=O)(=O)c2ccc3c(c2)C(C)(C)C(=O)N3C)cc1 (stereo not drawn) | i | i | i | i | -10 | . | .
SMILES | KCNQ1 block | KCNK3 block | KCNQ1 pot | KCNK9 block | hERG protect | KCNK3 confirm | KCNK3 uninduced
COCCN(C(=S)Nc1cc(C)cc(C)c1)C(C)c1ccco1 (stereo not drawn) | i | -9* | i | i | -9 | 85* | i
Cc1cc(C)nc(N/N=C/c2sccc2C)n1 | i | i | i | i | -3 | . | .
COc1ccc(CNn2c(-c3cccs3)nc3ccccc3c2=O)cc1OC | i | -9.3* | i | i | -17 | 91* | i
Cc1cccc(C)c1OCc1cc(C(=O)N2CCCC2c2nonc2C)no1 (stereo not drawn) | i | -9.4* | i | i | -8 | 108* | i
O=[N+]([O-])c1ccc(C2CCCC/C2=N/OCc2ccccc2F)c([N+](=O)[O-])c1 (stereo not drawn) | 12* | -8.7* | i | i | -19 | 121* | i
CCc1cc(CNC(=O)c2cc(COc3ccc(C)nc3)on2)on1 | i | -9.4* | i | i | -6 | 0 | i
C=C(C)[C@@H]1CC=C(CN2CCN(Cc3ccccc3)CC2)CC1 | i | i | i | i | -8 | . | .
O=C(Nc1cccc(-c2cn3cccnc3n2)c1)c1cccs1 | i | i | i | i | -8 | . | .
O=C1C=C(c2cccc3c2oc2ccccc23)CCC1 | i | i | i | i | -10 | . | .
CC(=O)C[C@H]1c2cc(C(F)(F)F)ccc2S(=O)(=O)N1c1ccccc1 | i | i | i | i | -9 | . | .
CC(C)(C)NC(=O)c1cc(NC(=O)c2cccs2)cc(NC(=O)c2cccs2)c1 | i | -11* | i | -7.2* | -8 | 100* | i
O=C(NC1CC1)c1cccc(S(=O)(=O)N2CCOCC2)c1 | . | i | . | . | . | . | .
CCn1c(C(=O)N2CCc3ccccc3C2)cc2oc3ccccc3c21 | 7* | -9.1* | i | i | -10 | 120* | 0.15*
Nc1nc(N)nc(-c2cc(Cl)ccc2Cl)n1 | i | i | i | i | -7 | . | .
Cc1cc(C)c2c(CN3CCC(C)CC3)cc(=O)oc2c1C | i | -12* | i | i | -4 | 103* | i
